Experimental data published in PubChem BioAssay.
Results filed as inconclusive are left out.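 The calls were made as follows, unless noted: active = viability increase at or above a cutoff of the median across tested compounds plus 3 SD (cut at about 8.5% in these data, passing the limit was not always enough); inconclusive = some gains above the cutoff, reason not given; inactive = the rest.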

Tests used:
[1] = S. cerevisiae growth inhibition in permissive medium (OD615), pilot counter-assay for S. cerevisiae lifespan shortening project, permissive growth control (AID 705;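 active = growth inhibition above 25% in both replicates, a cutoff set 3 SD above the mean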); conditions: OD615, 24 h, at 10 µM, active compounds read high
Method in brief: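 System: Engineered DeaD yeast | Buffer or medium: SC raffinose/galactose permissive medium | Incubation: Cells pre-grown 4 h, then 24 h compound exposure, 30 °C humidified | Measured by: Absorbance (optical density) at 615 nm | Read-out: Reduction in yeast growth (OD615)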

[2] = S. cerevisiae growth inhibition in restrictive medium, OD615, pilot screen, restrictive growth control, yeast lifespan reduction project (AID 706;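 active = growth inhibition above a set limit, 3 SD over mean compound inhibition, in both replicates, cut at about 43% in these data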;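 also: modified DeaD lifespan yeast strain shifted to restrictive glucose medium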); conditions: OD615, 48 h, at 10 µM, active compounds read high
Method in brief: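 Material: modified S. cerevisiae; Medium: glucose-based CSMM-D restrictive medium; Compound dosing: one concentration, 10 µM final, 0.25% DMSO; Incubation: 48 h compound exposure at 30 °C; Measured by: OD615.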

[3] = doxorubicin toxicity protection in MRP-1 cells – H69AR cells, CellTiter-Glo, duplicate, MRP-1 activator project, pilot screen (AID 807); conditions: H69AR viability with doxorubicin, CellTiter-Glo luminescence; at 10 µM; active compounds read high;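 also: compound pretreatment 18-22 h then 72 h combined with doxorubicin; 0% = doxorubicin alone and 100% = vehicle without doxorubicin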
[4] = viability of HCT116 without oncogenic beta-catenin – human colon tumor cells, pilot screen (AID 823;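 active = cell viability at or below a set limit in both duplicate runs, the limit being the all-compound median minus 4 SD, cut at about 23% in these data, passing the limit was not always enough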;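 also: 0% = wells killed by 20 µM Hyamine and 100% = untreated DMSO cell wells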); conditions: HCT116 beta-catenin knockout viability, CellTiter-Glo, 60 h; at 10 µM; active compounds read low
[5] = viability of PTEN-null HCT116 cells – cell-based, HCT116 clonal line, CellTiter-Glo, pilot screen (AID 824;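 active = viability at or below 27.92% in each of two runs, the all-compound median minus 4 SD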;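 also: 0% = 20 µM Hyamine control and 100% = vehicle cell control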); conditions: HCT116 PTEN-deleted viability, 60 h, at 10 µM, active compounds read low
[6] = RAM pathway blockade in budding yeast – dse1pr::URA3 reporter, 5-FOA selection, pilot screen (AID 869;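 active = inhibition over a set limit, the all-compound mean plus 3 SD, in both replicate runs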;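 also: 0% = DMSO wells with no growth and 100% = 10 µM 1-NA-PP1 with full growth; RAM network block rescues cells from 5-FOA so hits raise OD615 growth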); conditions: S. cerevisiae dse1pr::URA3 5-FOA growth, OD615, 2 d; at 10 µM; active compounds read high; strain carries analog-sensitive mutant Cbk1 kinase
[7] = RAM signaling pathway blockade in yeast – S. cerevisiae, Pdr1DBD-CYC8 efflux-inhibited sensitized strain, primary screen (AID 1298;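 active = RAM network inhibition above 8.4% in each of two replicates, 3 SD over the compound average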;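 also: 0% = DMSO untreated cells without growth and 100% = 10 µM 1-NA-PP1 full growth; higher means more yeast growth rescued from 5-FOA killing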); conditions: S. cerevisiae cbk1-as DSE1-URA3 strain, 5-FOA growth OD615, 2 d; at 50 µM; active compounds read high

O=C(c1ccc(Br)o1)N1CCN=C1SCc1cccnc1
inactive: growth inhibition [1] -14.4% | growth inhibition [2] -6.34% | viability increase [3] 2.52% | viability [4] 90.4% | viability [5] 87.6% | inhibition [6] 2.11% | RAM network inhibition [7] 3.23%

CCNc1nc(C)cc(COC)c1C#N
inactive: growth inhibition [1] -6.41% | growth inhibition [2] -0.29% | viability increase [3] -0.27% | viability [4] 97.7% | viability [5] 102% | inhibition [6] 1.4% | RAM network inhibition [7] -0.06%

N#CN=C1SCCS1
inactive: growth inhibition [1] -5.58% | growth inhibition [2] -14.9% | viability increase [3] -0.61% | viability [4] 103% | viability [5] 99% | inhibition [6] 1.71% | RAM network inhibition [7] 0.1%

Cc1nc(N2CCN(c3ccccc3)CC2)c2c3c(sc2n1)CCC3
inactive: growth inhibition [1] -0.345% | growth inhibition [2] 29.8% | viability increase [3] 3% | viability [4] 73.8% | viability [5] 81.5% | inhibition [6] 1.38% | RAM network inhibition [7] 1.62%

OCCNc1nc(Nc2ccccc2)nc(Nc2ccccc2)n1
inactive: growth inhibition [1] 14% | growth inhibition [2] 4.96% | viability increase [3] -1.23% | viability [4] 95.8% | viability [5] 94% | inhibition [6] -0.245% | RAM network inhibition [7] -1.3%

CCCNc1nc2c(c(=O)[nH]c(=O)n2C)n1CCc1ccccc1
inactive: growth inhibition [1] -3.82% | growth inhibition [2] 0.97% | viability increase [3] -1.3% | viability [4] 112% | viability [5] 103% | inhibition [6] 1.56% | RAM network inhibition [7] 5.88%

Cn1c(=O)cc(N2CCc3ccccc32)[nH]c1=O
inactive: growth inhibition [1] -11.7% | growth inhibition [2] 2.4% | viability increase [3] 0.37% | viability [4] 90.8% | viability [5] 98.1% | inhibition [6] 1.23% | RAM network inhibition [7] -1.11%

COc1ccc(-c2nc(CSCC(=O)N3CCN(C(=O)c4ccco4)CC3)c(C)o2)cc1OC
inactive: growth inhibition [1] -1.3% | growth inhibition [2] 0.055% | viability increase [3] -1.9% | viability [4] 106% | viability [5] 103% | inhibition [6] -0.54% | RAM network inhibition [7] 5.11%

CCCCCSc1nnc2c(n1)OC(C)N(C(C)=O)c1ccccc1-2 (configuration not stated)
inactive: growth inhibition [1] -10.3% | growth inhibition [2] -6.29% | viability increase [3] -4.28% | viability [4] 82.8% | viability [5] 86.5% | inhibition [6] 1.47% | RAM network inhibition [7] 2.22%

CN(C)C(CNC(=O)c1cccs1)c1cccnc1 (configuration not stated)
inactive: growth inhibition [1] -14.2% | growth inhibition [2] -20.4% | viability increase [3] -0.5% | viability [4] 105% | viability [5] 97.4% | inhibition [6] 3.75% | RAM network inhibition [7] 0.26%

CC(=O)c1cc(Cc2csc(C(C)=O)c2)cs1
inactive: growth inhibition [1] -9.93% | growth inhibition [2] -5.34% | viability increase [3] -2.14% | viability [4] 100% | viability [5] 100% | inhibition [6] 1.38% | RAM network inhibition [7] 3.88%

COc1ccc(-c2noc(CN3CCN(c4ccccc4)CC3)n2)cc1
inactive: growth inhibition [1] -12.7% | growth inhibition [2] -10.2% | viability increase [3] -1.14% | viability [4] 93.6% | viability [5] 88.4% | inhibition [6] 1% | RAM network inhibition [7] 5.43%

CC(=O)c1cccc(NC(=O)c2cc(C(C)C)on2)c1
inactive: growth inhibition [1] -14.6% | growth inhibition [2] 0.275% | viability increase [3] -1.46% | viability [4] 104% | viability [5] 97.7% | inhibition [6] 0.785% | RAM network inhibition [7] 0.94%

CCOC(=O)N1CCN(C(=O)c2ccc3c(c2)N(CC)CCS3)CC1
inactive: growth inhibition [1] -2.54% | growth inhibition [2] 2.25% | viability increase [3] -0.26% | viability [4] 101% | viability [5] 97% | inhibition [6] 1.89% | RAM network inhibition [7] -1.13%

COC(=O)CN1C(=O)CC(C)(C)Sc2ccccc21
inactive: growth inhibition [1] -16.9% | growth inhibition [2] -27.1% | viability increase [3] 1.77% | viability [4] 103% | viability [5] 101% | inhibition [6] 2.17% | RAM network inhibition [7] 2.53%

COc1ccc(NC(=O)C2CCCN2S(=O)(=O)c2ccc(F)cc2)cc1 (configuration not stated)
inactive: growth inhibition [1] -11.8% | growth inhibition [2] -12.7% | viability increase [3] -0.14% | viability [4] 109% | viability [5] 99.2% | inhibition [6] 1.87% | RAM network inhibition [7] -1.32%

CCc1nnc(NC(=O)CSc2nnc(Cc3cccn3C)n2C)s1
inactive: growth inhibition [1] 5.43% | growth inhibition [2] 30.4% | viability increase [3] -1.23% | viability [4] 100% | viability [5] 96% | inhibition [6] 0.7% | RAM network inhibition [7] 1.19%

COc1ccc(C2C(C(=O)N3CC(C)CC(C)C3)c3ccccc3C(=O)N2C)cc1 (configuration not stated)
inactive: growth inhibition [1] -10.8% | growth inhibition [2] -4.94% | viability increase [3] -1.09% | viability [4] 96.7% | viability [5] 93% | inhibition [6] 0.305% | RAM network inhibition [7] 0.47%

Cc1c(NC(=O)NCCN2C(=O)C3C4C=CC(C4)C3C2=O)c(=O)n(-c2ccccc2)n1C (configuration not stated)
inactive: growth inhibition [1] -9.82% | growth inhibition [2] -8.71% | viability increase [3] 0.15% | viability [4] 98.2% | viability [5] 99.8% | inhibition [6] 1.09% | RAM network inhibition [7] 4.55%

CCc1ccc(NC(=O)CSc2nc3c(c(=O)n(C)c(=O)n3C)n2C)cc1
inactive: growth inhibition [1] 3.77% | growth inhibition [2] -8% | viability increase [3] -1.41% | viability [4] 91.8% | viability [5] 94.6% | inhibition [6] 1.03% | RAM network inhibition [7] 0.68%

CC1(C)CC(=O)N(c2ccccc2)C1(C)O (configuration not stated)
inactive: growth inhibition [1] -8.08% | growth inhibition [2] -4.3% | viability increase [3] 0.17% | viability [4] 93.7% | viability [5] 104% | inhibition [6] 0.395% | RAM network inhibition [7] 1.53%

C=CCNc1oc(Cc2cccc3ccccc23)nc1C#N
inactive: growth inhibition [1] -19.8% | growth inhibition [2] -9.46% | viability increase [3] -3.89% | viability [4] 107% | viability [5] 88% | inhibition [6] 1.04% | RAM network inhibition [7] 2.18%

CC1CCC(NC(=O)c2cc3c(=O)n(C)c4ccccc4c3n2C)CC1 (configuration not stated)
inactive: growth inhibition [1] -12.8% | growth inhibition [2] -9.28% | viability increase [3] -4.41% | viability [4] 76.8% | viability [5] 66% | inhibition [6] 2.25% | RAM network inhibition [7] 4.58%

CC(C)N(CCCNC(=O)CC1Oc2ccccc2NC1=O)Cc1ccccc1 (configuration not stated)
inactive: growth inhibition [1] 2.46% | growth inhibition [2] 10.3% | viability increase [3] -1.49% | viability [4] 89.3% | viability [5] 97.7% | inhibition [6] 0.47% | RAM network inhibition [7] 3.18%

CCc1cc(Br)ccc1N1C(=O)C2CC=CCC2C1=O (configuration not stated)
inactive: growth inhibition [1] -6.14% | growth inhibition [2] -7.71% | viability increase [3] 0.19% | viability [4] 86.5% | viability [5] 94.9% | inhibition [6] 1.2% | RAM network inhibition [7] 0.4%

CC(C)N(CCc1ccncc1)C(=O)Nc1ccc(Cl)c(Cl)c1
inactive: growth inhibition [1] -4.55% | growth inhibition [2] -1.79% | viability increase [3] -0.23% | viability [4] 81.1% | viability [5] 87.8% | inhibition [6] 2.42% | RAM network inhibition [7] 3.94%

COc1ccc(NC(=O)N2CCC(c3ccccc3)C2)c(OC)c1 (configuration not stated)
inactive: growth inhibition [1] -3.06% | growth inhibition [2] 9.96% | viability increase [3] 1.59% | viability [4] 90.9% | viability [5] 90.2% | inhibition [6] 0.67% | RAM network inhibition [7] -1.49%

Cc1oc(-c2cccc(Cl)c2)nc1CN1CCCC(C(=O)NC(C)c2ccc3c(c2)OCCO3)C1 (configuration not stated)
inactive: growth inhibition [1] -7.17% | growth inhibition [2] -16.3% | viability increase [3] -4.74% | viability [4] 33.7% | viability [5] 37.5% | inhibition [6] 2.46% | RAM network inhibition [7] 5.6%

CN1CCN(S(=O)(=O)c2ccc(-c3ccc(S(=O)(=O)N4CCN(C)CC4)cc3)cc2)CC1
inactive: growth inhibition [1] -23.4% | growth inhibition [2] -19.1% | viability increase [3] 0.84% | viability [4] 96.5% | viability [5] 96.2% | inhibition [6] 0.68% | RAM network inhibition [7] 0.57%

CCOC(=O)COc1cccc2c(=O)n(CC(=O)N3CCc4ccccc43)ccc12
inactive: growth inhibition [1] -10.5% | growth inhibition [2] -15.5% | viability increase [3] -2.89% | viability [4] 98.6% | viability [5] 90.7% | inhibition [6] 1.25% | RAM network inhibition [7] 3.56%

COc1ccc(OC)c(CCNC(=O)C2CCN(c3nnc(-n4cccc4)s3)CC2)c1
inactive: growth inhibition [1] -7.79% | growth inhibition [2] -20.5% | viability increase [3] -4.48% | viability [4] 85.2% | viability [5] 81.9% | inhibition [6] 4.26% | RAM network inhibition [7] 7.35%

Cc1nn(C)c(C)c1S(=O)(=O)N(CC(=O)NCCN1CCOCC1)c1ccc(C(C)C)cc1
inactive: growth inhibition [1] -13.5% | growth inhibition [2] -11.8% | viability increase [3] -1.69% | viability [4] 102% | viability [5] 101% | inhibition [6] 1.83% | RAM network inhibition [7] 2.73%

CCc1n[nH]c2c1/C(=N\O)CC(C)(C)C2
inactive: growth inhibition [1] -4.62% | growth inhibition [2] -1.83% | viability increase [3] -2.26% | viability [4] 99.4% | viability [5] 108% | inhibition [6] 1.68% | RAM network inhibition [7] 1.03%

CC(=O)N1CCC(Nc2ccc(C)cc2)CC1
inactive: growth inhibition [1] -15.6% | growth inhibition [2] -9.18% | viability increase [3] 0.99% | viability [4] 101% | viability [5] 97.3% | inhibition [6] -0.41% | RAM network inhibition [7] 1.48%

O=C(NCCc1ccc(S(=O)(=O)N2CCCC2)cc1)c1cccs1
inactive: growth inhibition [1] 2.67% | growth inhibition [2] 7.14% | viability increase [3] -1.73% | viability [4] 93.4% | viability [5] 90.2% | inhibition [6] 0.545% | RAM network inhibition [7] 6.32%

CCCNC(=O)NCCc1c(C)[nH]c2ccccc12
inactive: growth inhibition [1] 4.3% | growth inhibition [2] -9.91% | viability increase [3] -3.16% | viability [4] 99.8% | viability [5] 99% | inhibition [6] 1.35% | RAM network inhibition [7] 1.69%
